Measured values: article PMC6803818 (Future Medicinal Chemistry, 2019)
“Also recorded” adds a separate entry of the source. Where two headings read alike, the source gives them in different places.

Assays:
[1] = system: cancer cell lines with homozygous Y220C mutation; details: cited from earlier work
stabilized p53-Y220C DBD = stabilized p53-Y220C DBD (Homo sapiens, UniProt P04637, M133L/N239Y/N268D/V203A/Y220C); assay: Differential scanning fluorimetry; assay type: binding; details: compound concentration 250 μM, 8-μM protein
Method in brief: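 Thermal shift by DSF used 8 μM stabilized human p53 DBD (residues 94–312, M133L/V203A/N239Y/N268D plus Y220C) with 10× SYPRO Orange. Buffer was 25 mM KPi pH 7.2, 150 mM NaCl, 1 mM TCEP, with 5% (v/v) DMSO final. Test compound was at 250 μM. ΔTm = Tm(mutant + ligand) − Tm(mutant), averaged over replicate runs.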

p53-Y220C DBD = p53-Y220C DBD (Homo sapiens, UniProt P04637, M133L/N239Y/N268D/V203A/Y220C); assay: Isothermal titration calorimetry; assay type: binding
p53 Y220C DBD (94-312) = p53 Y220C DBD (94-312) (Homo sapiens, UniProt P04637, M133L/N239Y/N268D/V203A/Y220C); assay: Light scattering assay, aggregation kinetics at 37°C; assay type: biochemical; details: for slowing of initial rate of Y220C aggregation relative to PK9318: 15 μM compound
[2] = system: HUH-7 cells (homozygous p53-Y220C); assay: Cell viability, 72 h incubation; assay type: cell-based, human; details: for p53-Y220C-dependent cell viability reduction: HUH-7 versus HUH-7 p53 KO
Method in brief: (§1)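 HUH-7 (Y220C) cells and an isogenic CRISPR/Cas9 p53 knockout clone (HUH7-F1: codon-124 frameshift on one allele, deletion of residues 125–223 on the other) were exposed to 0.6–15 μM test compound for 72 h. Viability was read in quadruplicate and normalized to blank (=1) and no-cell (=0) controls. Data are mean ± SEM of triplicates, with a paired t-test comparing parental and knockout lines.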

[3] = Cell viability, 72 h incubation, isogenic knockout; assay type: cell-based, human; details: human
Method in brief: as §1

[4] = system: NUGC-3 (Y220C) and NUGC-4 (wild-type p53); assay: Cell viability of gastric cancer cell lines, 72 h; assay type: cell-based, human; details: NUGC-3 (Y220C) versus NUGC-4 (wild-type p53)
p53 wild type = p53 wild type (Homo sapiens, UniProt P04637); assay: DSF with wild type p53 DBD; assay type: binding; details: same conditions as in Table 1 (250 μM)
Method in brief: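 Thermal shift of the p53 DNA-binding domain (8 μM) with 10× SYPRO Orange in 25 mM KPi (pH 7.2), 150 mM NaCl, 1 mM TCEP, at 5% (v/v) final DMSO. Test compound was present at 250 μM. ΔTm = Tm (protein + ligand) − Tm (protein alone).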

[5] = system: HUH-7 p53 KO cells (HUH7-F1); assay: Cell viability, 72 h incubation, isogenic knockout; assay type: cell-based, human; details: 0.6 to 15 μM, 72 h, HUH-7 p53 KO
Method in brief: as §1

[6] = read-out: ITC KD, ¶ single measurement with ITC fit error, # mean of at least three independent measurements with SEM

In the case of `Cn1cc(-c2ccccc2)c(-n2cccc2)n1` [PK7088], the “effect in Y220C cancer cell lines” value [1] is listed as “induced a mutant-specific increase in the amount of correctly folded protein and upregulation of p53 target genes p21 and NOXA”.
With `CCn1c2ccc(CNC)cc2c2ccc(Br)cc21` [PK9284] the “DSF ΔTM (°C)” value (stabilized p53-Y220C DBD) was 3.0 ± 0.1 °C, the “affinity increase compared with PK083” value (p53-Y220C DBD) was “ca. tenfold” and the Kd (p53-Y220C DBD; [6]) was 14.2 ± 2 µM.
Work on `CCOc1ccc2c3cc(CNC)ccc3n(CC)c2c1` [PK9295] yielded a Kd (p53-Y220C DBD) of 62 ± 6.5 µM.
With `CCn1c2ccc(CNC)cc2c2ccc(-c3cccs3)cc21` [PK9318] the “DSF ΔTM (°C)” value (stabilized p53-Y220C DBD; 250 µM) was 3.6 ± 0.2 °C, the “lowering of initial aggregation rate versus no compound” value (p53 Y220C DBD (94-312); 30 μM compound, 1:10 protein–ligand ratio) was “approximately sixfold lower initial aggregation rate” and the cell viability ([2]; 15 μM, 72 h, HUH-7) was “complete viability loss”. The “concentration inducing viability loss” value ([2]; 72 h, HUH-7) was no less than 3.75 mM, the “p53-Y220C-dependent cell viability reduction” value ([2]; 72 h) was “p53-Y220C-dependent cell viability reduction was observed; also recorded: Y220C-mutant-specific viability reduction” and the viability at 7.5 µM ([2]; Homo sapiens, Huh-7, 72 h, read-out: cell viability) was 58%. For the same molecule, the viability at 72 h, 7.5 µM [3] was 88%, the viability at 72 h, 15 µM [3] was 40% and the “preferential viability reduction in p53-Y220C cells” value (“preferential viability reduction” for short) [4] was “preferential viability reduction in p53-Y220C cells”.
With `CCn1c2ccc(CNC)cc2c2ccc(-c3ccco3)cc21` [PK9320] the “DSF ΔTM (°C)” value (stabilized p53-Y220C DBD; 250 µM) was 3.7 ± 0.0 °C, the Kd (p53-Y220C DBD; [6]) was 4 µM and the “preferential viability reduction” value [4] was “preferential viability reduction in p53-Y220C cells”.
For `CCn1c2ccc(CNC)cc2c2ccc(-c3ccoc3)cc21` [PK9321], the Kd (p53-Y220C DBD; [6]) was 5.6 ± 1.1 µM.
In the case of `CCn1c2ccc(CNC)cc2c2ccc(-c3cscn3)cc21` [PK9323], the “stabilization of the wild type in DSF” value (p53 wild type) is reported as “neither the starting scaffold PK083 nor the second-generation carbazole PK9323 did show any stabilization of the wild type” and the “preferential viability reduction” value [4] is reported as “preferential viability reduction in p53-Y220C cells”.
For `CCn1c2ccc(CNC)cc2c2ccc(-c3ccc(C)s3)cc21` [PK9327], the “slowing of initial rate of Y220C aggregation relative to PK9318” value (p53 Y220C DBD (94-312)) was “by a factor of two”.
With `CCn1c2ccc(CNC)cc2c2ccc(-c3cc(C)cs3)cc21` [PK9328] the Kd (p53-Y220C DBD; [6]) was 1.7 ± 0.2 µM, the “slowing of initial rate of Y220C aggregation relative to PK9318” value (p53 Y220C DBD (94-312)) was “by a factor of two” and the cell viability ([2]; 7.5 μM, 72 h, HUH-7) was “complete viability loss”. The “concentration inducing viability loss” value ([2]; 72 h, HUH-7) was no less than 3.75 mM, the “p53-Y220C-dependent cell viability reduction” value ([2]; 72 h) was “p53-Y220C-dependent cell viability reduction was observed” and the “p53-Y220C-dependent cell viability reduction” value ([2]; 72 h, listed as PK3328) was “Y220C-mutant-specific viability reduction”. For the same molecule, the viability at 72 h, 7.5 µM [3] was greater than 50% and the “preferential viability reduction” value [4] was “preferential viability reduction in p53-Y220C cells”.
For `CCn1c2ccc(CNC)cc2c2ccc(-c3cc(C)c(C)s3)cc21` [PK9329], the effect on viability ([2]; 0.6 to 15 μM, 72 h, HUH-7) was “did not have a significant effect on the viability”, the “p53-Y220C-dependent cell viability reduction” value ([2]; 72 h) was “did not show any p53-Y220C-dependent viability reduction” and the effect on viability [5] was “did not have a significant effect on the viability”.
